IDE cell inh – human IDE inhibitors in live cells, primary screen, fluorescence polarization, HEK cells, FAbetaB substrate; Insulin-degrading enzyme (Homo sapiens), P14735; FAbetaB cleavage; inhibition, % at 5.59 µM; hit rate 0.41% among 320,000;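 active = percent inhibition above the average of all tested compounds plus 3 SD, set per screening campaign, cut at about 16% in these data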;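 note: IDE supplied by intact live HEK cells; FP after avidin binding of uncleaved biotin substrate so inhibition keeps polarization high; 0% = DMSO wells and 100% = 60 µM reference IDE inhibitor Ii1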
TPT1 inh – Candida albicans TPT1 enzyme inhibitors, primary screen, biochemical, fluorescence polarization | hit rate 0.81% among 300,000 | tRNA 2'-phosphotransferase TPT1 (Candida albicans SC5314) | AID 1962, 2009 | inhibition, % at 5 µM | recombinant caTPT1, FP RNA substrate dephosphorylation;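 active = inhibition above the mean of all tested compounds plus 3 SD, set per screening campaign, cut at about 24% in these data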;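 note: plate controls were DMSO alone for no effect and ferristatin control at 100 nM for full effect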
HNF4A DNA FP – change in binding of human HNF4A to DNA, primary screen, biochemical, fluorescence polarization, FITC-DNA. hit rate 0.3% among 360,000. Hepatocyte nuclear factor 4-alpha (Homo sapiens), P41235. activity change, % at 10 µM. 1 h; in the data active = activity change above about 30%, passing the limit was not always enough
Rpn11 block – Rpn11 (PSMD14) deubiquitinase inhibitors, primary screen, biochemical, fluorescence polarization, uHTS. 26S proteasome non-ATPase regulatory subunit 14 (Homo sapiens), O00487. human 26S proteasome, Ub4-pepOG fluorescence polarization; 20S core pre-blocked with epoxomicin. inhibition, % at 20 µM. hit rate 0.59% among 360,000. AID 588493, 2011;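 active = inhibition at 20 µM, scaled to each plate's controls, above about 33%, limit read from the data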
IDE cell activ – human IDE activators in live cells, primary screen, fluorescence polarization, HEK cells, FAbeta-B substrate; FAbeta-B cleavage; 0% vehicle, 100% cell-free pure enzyme wells; hit rate 0.073% among 340,000; AID 493087, 2011; activation, % at 5.96 µM;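 active = activation above the mean of all tested compounds plus 3 SD, set per screening campaign, cut at about 17% in these data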
CSN deneddyl inh – inhibitors of CSN-mediated cullin deneddylation, primary screen, biochemical, fluorescence polarization, uHTS; AID 651999, 2013; Purified CSN, SCF-Nedd8-OG deneddylation; inhibition, % at 12.5 µM; hit rate 0.38% among 360,000;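 active = pattern-corrected inhibition above about 35%, with an unprinted fluorescence ratio check between 0.5 and 1.5, limit read from the data, passing the limit was not always enough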;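 note: 0% = enzyme with substrate and 100% = substrate without enzyme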
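Test system: purified human Csn5 enzyme expressed in HEK293T cells. Amount: 0.24 nM enzyme. Reagent: SCFSkp2-Nedd8OG substrate at 10 nM final. Schedule: 90 min incubation of compound, enzyme and substrate at room temperature. Detection: fluorescence polarization. Read-out: % inhibition of substrate cleavage by Csn5.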
Rpn11 inh conf – Rpn11 (PSMD14) deubiquitinase inhibitors, confirmation, biochemical, fluorescence polarization, single concentration; shares compounds with Rpn11 block; purified human 26S proteasome, Ub4-pepOG fluorescence polarization; proteasome pretreated with epoxomicin; hit rate 29% among 1,900; inhibition, % at 20 µM; AID 602318, 2012
MMP-2 inh – MMP-2 enzyme inhibition, confirmation, counter-screen for RPN11 inhibitor project, biochemical, fluorescence, single concentration. recombinant MMP-2, FRET peptide cleavage fluorescence. hit rate 4% among 1,900. inhibition, % at 20 µM. shares compounds with Rpn11 block;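 note: human MMP-2 activated beforehand with APMA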
Thrombin inh – bovine thrombin protease inhibition, confirmation, counter-screen for Rpn11 inhibitor project, biochemical, fluorescence polarization, single concentration; shares compounds with Rpn11 block; bovine thrombin cleavage of Ub4-pepOG; inhibition, % at 20 µM; hit rate 13% among 1,900;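 active = mean inhibition at least 40% at 20 µM, or signal 3 deviations below plate average, so some actives read negative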;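 note: plate controls were thrombin with DMSO for no effect and buffer wells lacking thrombin for full effect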
Target sequence (P00735 whole entry, looked up): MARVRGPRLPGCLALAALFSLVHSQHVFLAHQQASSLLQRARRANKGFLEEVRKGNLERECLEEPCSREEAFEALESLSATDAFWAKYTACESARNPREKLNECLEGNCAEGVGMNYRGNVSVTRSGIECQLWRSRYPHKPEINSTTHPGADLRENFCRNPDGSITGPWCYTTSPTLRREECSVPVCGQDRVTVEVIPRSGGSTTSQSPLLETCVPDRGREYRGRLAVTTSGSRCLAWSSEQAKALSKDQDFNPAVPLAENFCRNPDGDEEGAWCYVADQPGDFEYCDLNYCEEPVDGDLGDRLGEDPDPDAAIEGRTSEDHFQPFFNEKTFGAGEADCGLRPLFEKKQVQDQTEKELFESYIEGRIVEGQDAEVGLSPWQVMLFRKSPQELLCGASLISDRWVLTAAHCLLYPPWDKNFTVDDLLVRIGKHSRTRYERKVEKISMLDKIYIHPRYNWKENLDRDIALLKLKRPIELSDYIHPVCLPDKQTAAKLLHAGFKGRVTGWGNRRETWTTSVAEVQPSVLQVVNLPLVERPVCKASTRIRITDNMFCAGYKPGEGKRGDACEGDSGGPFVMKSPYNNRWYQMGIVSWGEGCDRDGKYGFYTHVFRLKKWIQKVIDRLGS
Numbers without * were called inactive; . = not tested or not shown; + = active, no number. Only some compounds are listed: those with a hit (about 1.7% of all), similar ones and a draw of the others. Cut-off read from the data, not from the text of the source, unless noted: active = inhibition above about 40%; inactive = the rest.

SMILES	IDE cell inh	TPT1 inh	HNF4A DNA FP	Rpn11 block	IDE cell activ	CSN deneddyl inh	Rpn11 inh conf	MMP-2 inh	Thrombin inh
CCN(CC)c1ccc(NC(=O)CSc2nc3nc(C)cc(C)c3c(=O)[nH]2)cc1	-1.9	-2.3	1.5	-3.2	2.1	-2.4	.	.	.
Cc1nc(-c2cccnc2)sc1C(=O)Nc1ccc(C(F)(F)F)cc1	-1.6	-0.6	0.1	1.1	-5.2	0.5	.	.	.
CSc1nc2nccc(-c3ccc(-c4ccccc4)cc3)n2n1	-2.9	0.5	0.9	60.0*	-0.8	22.2	1.2	32.5	-6.2
COc1ccc(-n2nc3c(N4CCC(C(=O)NCc5cccc(C)c5)CC4)nnc(C)c3c2C)cc1	-3.5	21.3	9.6	71.4*	0.7	17.8	55.0*	-22.1	22.1
CSc1nc2ccc(NS(=O)(=O)c3ccc(Br)s3)cc2s1	-0.6	2.0	-2.2	-1.3	2.1	0.0	.	.	.
CCOC(=O)N1CCN(C(=O)c2cc(OC)c(OC)c(OC)c2)CC1	-3.6	-2.9	6.3	35.1*	5.5	-0.9	-9.0	-18.9	3.2
O=C(C1=C(O)C(=O)N(c2ncccn2)C1c1ccc(Cl)cc1)c1ccco1 (stereo not given)	1.5	1.7	13.6	28.9	2.6	25.5	.	.	.
CCN1/C(=C\C=C2\C(=O)N(c3ccccc3)C(=S)N2C)Sc2ccccc21	.	.	7.6	48.1*	0.9	2.7	-1.8	0.0	-5.4
CC/C(C)=N/Oc1nc(C)cc(C)n1	3.3	-2.0	2.5	-5.3	4.5	-0.6	.	.	.
COc1ccc(Nc2nc(-c3c[nH]c4ccccc34)cs2)cc1	1.0	23.6	22.6	48.2*	-5.7	5.6	6.4	15.8	5.3
C=CCSc1nnc(NC(=O)c2cn(CC)c3nc(C)ccc3c2=O)s1	-1.0	11.6	17.4	48.2*	-0.9	25.9	9.8	-63.9	11.6
Oc1ccc(/C=N/Nc2ccnc3cc(Cl)ccc23)cc1O	2.5	2.2	-3.3	-5.4	-8.5	2.7	.	.	.
Cc1cccc2cc(C#N)c(SCC(=O)Nc3ccccc3N3CCOCC3)nc12	-2.3	9.7	3.5	35.9*	3.2	6.0	14.1	-44.5	-19.6
CCOCCCNC(=O)c1ccccc1OC1CCN(S(C)(=O)=O)CC1	-0.6	-0.6	6.2	-1.7	2.6	-3.1	.	.	.
COc1ccc(Cn2c(C)nc3c(c2=O)c2nc4ccccc4nc2n3Cc2ccco2)cc1	.	.	-52.9	+	-2.8	44.6*	26.9	4.3	-0.8
CCOC(=O)CCC(=O)N1CCOCCN(C(=O)CCC(=O)OCC)CCOCC1	0.6	3.1	5.0	47.0*	4.4	1.7	-3.3	10.6	30.3
N#CC(C(=O)NCCc1ccccc1)c1nc2ccccc2nc1N1CCCCC1 (stereo not given)	-0.1	-0.3	11.1	102.1*	4.7	2.9	-81.2	-67.9	-79.4
NC(N)=NCCCS(=O)(=O)Nc1ccc(Nc2c3ccccc3nc3cc([N+](=O)[O-])ccc23)cc1	.	.	-24.6	73.4*	-2.7	-4.2	-13.2	-35.4	48.1*
Cc1cc(C)n(-c2ccc(NC(=O)C3CCCCN3Cc3cccc4c3OCO4)cc2)n1 (stereo not given)	.	.	-0.4	6.8	5.3	1.2	.	.	.
COc1cccc(-c2cc(NC=O)c3ncc(-c4ccc(C(C)=O)cc4)n3c2)c1	.	.	5.9	19.0	.	0.1	.	.	.
COc1ccc(Cc2c(-c3ccccc3)nc3c(C)cc(Br)cn23)c(C)c1	.	.	11.7	63.0*	.	-0.9	15.7	46.9*	9.8
CCOc1nc(N=C(N)N)nc2c(C)cccc12	-1.2	-1.0	15.9	84.2*	-1.7	9.9	23.6	-78.3	-1.5
COc1cccc(/C=N/NC(=O)CSc2ccccc2C)c1OC	3.7	-4.6	1.4	-8.1	4.9	-2.2	.	.	.
O=c1[nH]c2ccc(Cl)cc2c(-c2ccccc2)c1SC(=S)N1CCOCC1	4.6	-5.1	-4.4	42.5*	-14.2	0.9	6.8	1.2	-14.5
C/C(CC(=O)Nc1cccc(F)c1)=N\NC(=O)c1ccncc1	0.3	4.1	-1.4	-7.2	-0.1	-1.5	.	.	.
SMILES	IDE cell inh	TPT1 inh	HNF4A DNA FP	Rpn11 block	IDE cell activ	CSN deneddyl inh	Rpn11 inh conf	MMP-2 inh	Thrombin inh
Nc1nc(COC(=O)c2ccc3c(c2)OCCO3)nc(Nc2ccccc2)n1	-10.8	.	-0.9	-2.1	-5.7	-0.8	.	.	.
CCOc1ccc(/C=N/NC(=O)c2nnn(-c3nonc3N)c2COc2ccc(F)cc2)cc1	3.8	3.5	4.4	17.2	1.5	1.7	.	.	.
O=C1OC(c2ccccc2)=CC1=Cc1ccccc1O	.	.	-0.7	11.0	.	-0.2	.	.	.
CN1N=C(C(=O)N=c2sc3ccccc3n2C)CCC1=O	.	.	-5.7	-1.5	3.4	5.8	.	.	.
O=c1[nH]c(/C=C/c2ccccc2Cl)nc2ccccc12	-0.8	-2.5	79.5*	75.0*	3.4	27.7	25.0	7.5	-18.3
O=C(Nc1ccc(Cl)c([N+](=O)[O-])c1)c1ccc2c(c1)OCCO2	8.8	0.5	-4.2	-5.7	-2.7	-1.4	.	.	.
O=C1C2C3CC(C2C(=O)N1c1cccc(Cl)c1)[C@H](O)C3O (stereo not given in full)	-1.3	-6.2	-0.4	-7.7	6.2	1.2	.	.	.
O=C(Cn1c(=O)cnc2ccccc21)Nc1ccccc1N1CCOCC1	-2.4	-2.5	2.7	-2.2	0.8	-4.6	.	.	.
COc1cc(CN2c3ccccc3C(=O)CS2(=O)=O)cc(OC)c1	.	.	2.2	58.0*	3.1	-0.9	82.1*	-45.9	-17.9
CCc1nnc(NC(=O)c2ccc3ccccc3n2)s1	-2.2	3.6	1.4	12.5	-4.3	4.0	.	.	.
CC(/C=C/c1ccccc1)=N\Nc1nc2c(c(=O)[nH]c(=O)n2C)n1CCO	3.3	-1.9	.	.	.	.	.	.	.
